The source of these data is ChEMBL document CHEMBL3120051, “Synthesis of novel 1,2-benzothiazine 1,1-dioxide-3-ethanone oxime N-aryl acetamide ether derivatives as potent anti-inflammatory agents and inhibitors of monocyte-to-macrophage transformation” (Eur J Med Chem, 2014).

A short description of series [1]: Cytotoxicity against human THP1 cells assessed as cell viability at 20 uM after 72 hrs by trypan blue dye exclusion assay. Format: cell-based. Conditions: THP-1 cells, read-out: Activity. In outline: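 THP-1 cells were seeded at 2×10^5 cells/ml in triplicate and exposed to 20 µM for 72 h. Cells were then harvested, resuspended in 0.4% trypan blue, and percent viable cells counted on an automated cell counter chamber.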

Series [2] relates to THP-1. The series is described as follows: Antiinflammatory activity in human THP1 cells assessed as inhibition of PMA-induced MCP-1 secretion incubated for 2 hrs prior to PMA challenge measured after 72 hrs by ELISA. Format: functional, cell-based. In outline: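 THP-1 monocytes, 2×10^5/ml, received 5, 10 and 20 µM for 2 h before 100 nM PMA. Supernatant MCP-1 was measured by ELISA kit 72 h after PMA, with absorbance at 450 nm corrected at 570 nm and standard-curve quantitation. Percent inhibition is relative to control. IC50 is the predicted 50%-inhibition concentration, mean ± SD of three independent experiments.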
For orientation: In an ELISA, binding on a coated surface is turned into a signal by an enzyme label.

For series [3], the system named is THP-1. The series is described as follows: Antiinflammatory activity in human THP1 cells assessed as inhibition of PMA-induced IL-8 secretion incubated for 2 hrs prior to PMA challenge measured after 48 hrs by ELISA. Format: functional, cell-based. In outline:
(§1)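 Seeded at 2×10^5/ml, THP-1 cells were pretreated 2 h with 5, 10 and 20 µM, then stimulated with 100 nM PMA. Supernatants were taken after 48 h and assayed by ELISA kit, read at 450 nm corrected at 570 nm, and quantified against standard curves (pg/ml). Percent inhibition was calculated versus control. IC50 is the predicted 50%-inhibition concentration, mean ± SD of three independent experiments.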

The subject of series [4] is THP-1. The series is described as follows: Antiinflammatory activity in human THP1 cells assessed as inhibition of PMA-induced TNF-alpha secretion incubated for 2 hrs prior to PMA challenge measured after 48 hrs by ELISA. Format: functional, cell-based. In outline:
as §1

Series [5] has as its system THP-1. The series is described as follows: Antiinflammatory activity in human THP1 cells assessed as inhibition of PMA-induced CD-36 expression at 10 uM incubated for 2 hrs prior to PMA challenge measured after 36 hrs by RT-PCR analysis. Format: functional, cell-based. In a few lines: (§2)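 THP-1 monocytes (ATCC; RPMI 1640, 10% FBS, 37 °C, 5% CO2) pretreated 2 h, then 100 nM PMA for 36 h. Total RNA extracted in TRIzol, cDNA made, and LOX-1 and CD-36 transcripts measured by RT-PCR with gene-specific primers; GAPDH served as loading control.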

The test system of series [6] is THP-1. The series is described as follows: Antiinflammatory activity in human THP1 cells assessed as inhibition of PMA-induced LOX-1 expression at 10 uM incubated for 2 hrs prior to PMA challenge measured after 36 hrs by RT-PCR analysis. Format: functional, cell-based. In outline:
as §2

Series [7] concerns THP-1. Put plainly: Antiinflammatory activity in human THP1 cells assessed as inhibition of PMA-induced increase in mitochondrial number at 10 uM incubated for 2 hrs prior to PMA challenge measured after 48 hrs by confocal microscopy. Format: functional, cell-based. In a few lines: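 Cells were treated in cover-glass-bottom dishes: 10 µM for 2 h, then 100 nM PMA. After 48 h they were stained 1 h with 200 nM MitoTracker CMXRos in HBSS and counterstained with DAPI. Confocal imaging used rhodamine and DAPI filters, with five fields of view, and gentle washes between steps.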

Series [8] relates to THP-1. Put plainly: Antiinflammatory activity in human THP1 cells assessed as inhibition of PMA-induced increase in cell size at 10 uM incubated for 2 hrs prior to PMA challenge measured after 48 hrs by light microscopy. Format: functional, cell-based. In outline:
(§3)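 After 2 h pretreatment at 10 µM and 100 nM PMA for 48 h, THP-1 cultures had medium removed and were washed twice with warm DPBS. Phase-contrast light microscopy images were then used to assess adherence and monocyte/macrophage transformation.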

Series [9] has as its system THP-1. Put plainly: Antiinflammatory activity in human THP1 cells assessed as inhibition of PMA-induced increase in cell adherence at 10 uM incubated for 2 hrs prior to PMA challenge measured after 48 hrs by light microscopy. Format: functional, cell-based. In a few lines:
as §3

Series [10] addresses Matrix metalloproteinase-9 (Homo sapiens) (UniProt P14780). Put plainly: Inhibition of MMP-9 in human THP1 cells assessed as inhibition of PMA-induced monocyte to macrophage transformation at 10 uM incubated for 2 hrs prior to PMA challenge measured after 48 hrs by gelation zymography. Format: cell-based. Conditions: THP-1. In a few lines:
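THP-1 monocytes were pretreated 2 h at 10 µM, then stimulated with 100 nM PMA for 48 h. Conditioned medium was run without reducing agent on 10% SDS-PAGE containing 0.1% gelatin. Gels were renatured 30 min in 0.25% Triton X-100 and developed overnight at room temperature in Tris/CaCl2/Brij 35 buffer.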

Active and inactive are the calls of the source. The rule behind the calls is not given here.

Matrix metalloproteinase-9 (Homo sapiens), sequence (P14780 whole entry): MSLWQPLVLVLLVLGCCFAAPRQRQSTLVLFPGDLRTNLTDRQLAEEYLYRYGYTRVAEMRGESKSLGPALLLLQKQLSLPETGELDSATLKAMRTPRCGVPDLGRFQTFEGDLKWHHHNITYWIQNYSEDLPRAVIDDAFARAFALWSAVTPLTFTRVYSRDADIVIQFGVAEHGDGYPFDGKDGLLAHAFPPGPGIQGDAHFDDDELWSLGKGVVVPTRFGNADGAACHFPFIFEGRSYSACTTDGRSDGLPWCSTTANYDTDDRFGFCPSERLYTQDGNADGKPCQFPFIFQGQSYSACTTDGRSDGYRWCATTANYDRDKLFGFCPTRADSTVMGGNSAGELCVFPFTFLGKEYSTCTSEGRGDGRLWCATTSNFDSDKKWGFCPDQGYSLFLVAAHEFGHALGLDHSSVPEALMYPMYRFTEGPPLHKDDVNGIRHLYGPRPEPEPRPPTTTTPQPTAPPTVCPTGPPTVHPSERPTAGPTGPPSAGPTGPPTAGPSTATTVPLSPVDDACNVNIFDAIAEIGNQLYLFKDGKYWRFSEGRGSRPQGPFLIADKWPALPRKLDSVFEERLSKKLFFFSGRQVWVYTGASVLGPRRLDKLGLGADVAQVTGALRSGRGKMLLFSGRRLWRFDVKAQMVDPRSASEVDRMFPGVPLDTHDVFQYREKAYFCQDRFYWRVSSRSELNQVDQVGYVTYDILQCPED

Usually IC50 stands for the concentration that inhibits the measured activity by half. As to `CCOC1=C(/C(C)=N/OCC(=O)Nc2ccccc2)N(C)S(=O)(=O)c2ccccc21`, the viability at 72 h, 20 µM in series [1] turned out to be 93%. Also, the IC50 in the series with THP-1 [2], in the series on THP-1 [3] and in the series with THP-1 [4] was greater than 20 µM throughout.

For the molecule `COc1cccc(NC(=O)CO/N=C(\C)C2=C(O)c3ccccc3S(=O)(=O)N2C)c1`, the viability at 72 h, 20 µM in [1] is 92.5%. Also, the IC50 with THP-1 [2], with THP-1 [3] and in the series with THP-1 [4] was greater than 20 µM throughout.

`CCOC1=C(/C(C)=N/OCC(=O)Nc2ccc(OC)cc2)N(C)S(=O)(=O)c2ccccc21`: the viability at 72 h, 20 µM in series [1] amounted to 94.2%. In addition, the IC50 with THP-1 [2], in the series with THP-1 [3] and with THP-1 [4] was greater than 20 µM throughout.

Consider `CCOC1=C(/C(C)=N/OCC(=O)Nc2c(F)cccc2F)N(C)S(=O)(=O)c2ccccc21`, for which, in [1], the viability at 72 h, 20 µM amounted to 92.3%. Further, the IC50 in the series with THP-1 [2], with THP-1 [3] and in the series on THP-1 [4] was greater than 20 µM each time.

As for `C/C(=N\OCC(=O)Nc1ccccc1)C1=C(O)c2ccccc2S(=O)(=O)N1C`, in series [1], the viability at 72 h, 20 µM was determined as 94.1%. Moreover, the IC50 in the series with THP-1 [2], in the series on THP-1 [3] and in the series on THP-1 [4] was greater than 20 µM in each case.

In the case of `C/C(=N\OCC(=O)Nc1ccc(F)c(Cl)c1)C1=C(O)c2ccccc2S(=O)(=O)N1C`, in series [1], the viability at 72 h, 20 µM was found to be 95.1%. The IC50 with THP-1 [2], in the series with THP-1 [3] and in the series with THP-1 [4] was greater than 20 µM each time.

With `CCc1ccc(CCOc2ccc(CC3SC(=O)NC3=O)cc2)nc1` (stereo not drawn) [PIOGLITAZONE], the IC50 in the series on THP-1 [2] amounted to 18.6 µM.

As for `CCOC1=C(/C(C)=N/OCC(=O)Nc2ccc(Cl)c(C(F)(F)F)c2)N(C)S(=O)(=O)c2ccccc21`, the viability at 72 h, 20 µM in [1] was 90.2%. Also, the IC50 with THP-1 [2], in the series with THP-1 [3] and in the series on THP-1 [4] was greater than 20 µM throughout.

Regarding `CCOC1=C(/C(C)=N/OCC(=O)Nc2ccc(C(F)(F)F)cc2)N(C)S(=O)(=O)c2ccccc21`, the viability at 72 h, 20 µM in [1] came to 93%. Also, the results for the IC50 with THP-1 [2], with THP-1 [3] and with THP-1 [4] were 5.7 µM, 16.7 µM and greater than 20 µM, respectively.

As to `C/C(=N\OCC(=O)Nc1c(F)cccc1F)C1=C(O)c2ccccc2S(=O)(=O)N1C`, in [1], the viability at 72 h, 20 µM turned out to be 92.2%. Besides, the IC50 in the series on THP-1 [2], in the series on THP-1 [3] and with THP-1 [4] was greater than 20 µM in each case.

Take `C/C(=N\OCC(=O)Nc1cccc(F)c1)C1=C(O)c2ccccc2S(=O)(=O)N1C`: in series [1], the viability at 72 h, 20 µM came to 95.5%. The IC50 in the series with THP-1 [2] was 9.4 µM; in the series on THP-1 [3], greater than 20 µM; with THP-1 [4] it was greater than 20 µM.

Turning to `CCOC1=C(/C(C)=N/OCC(=O)Nc2cccc(OC)c2)N(C)S(=O)(=O)c2ccccc21`, in [1], the viability at 72 h, 20 µM was 96.2%. Further, the IC50 in the series on THP-1 [2], in the series with THP-1 [3] and in the series with THP-1 [4] was greater than 20 µM in each case.

Consider `CN1C(C(=O)Nc2ccccn2)=C(O)c2ccccc2S1(=O)=O` [PIROXICAM], for which the IC50 in the series with THP-1 [4] was greater than 20 µM.

For `CCOC1=C(/C(C)=N/OCC(=O)Nc2cccc(F)c2)N(C)S(=O)(=O)c2ccccc21`, the viability at 72 h, 20 µM in [1] came to 92%. Further, the IC50 in the series on THP-1 [2], in the series with THP-1 [3] and in the series on THP-1 [4] was greater than 20 µM each time.

As usually defined, the inhibition is the relative decrease from the control value, in per cent. As for `C/C(=N\OCC(=O)Nc1ccc(Cl)c(C(F)(F)F)c1)C1=C(O)c2ccccc2S(=O)(=O)N1C`, the inhibition entry in the series with THP-1 [5], in the series on THP-1 [6], with THP-1 [7], with THP-1 [8] and in the series with THP-1 [9] was “Active” each time. In addition, the inhibition in series [10] was determined as 75%. In addition, the viability at 72 h, 20 µM in series [1] came out at 91.2%. Further, the IC50 in the series on THP-1 [2] is 2.5 µM; in the series on THP-1 [3], greater than 20 µM; with THP-1 [4] it was 6 µM.

On to `C/C(=N\OCC(=O)Nc1ccc(C(F)(F)F)cc1)C1=C(O)c2ccccc2S(=O)(=O)N1C`, for which the inhibition result (with THP-1 [5]; in the series on THP-1 [6]; in the series on THP-1 [7]; in the series with THP-1 [8]; in the series on THP-1 [9]; in series [10]) was “Active” each time. Moreover, the viability at 72 h, 20 µM in series [1] stood at 93%. The IC50 was 4 µM in the series on THP-1 [2], greater than 20 µM in the series with THP-1 [3] and 12.1 µM in the series on THP-1 [4].

For `COc1ccc(NC(=O)CO/N=C(\C)C2=C(O)c3ccccc3S(=O)(=O)N2C)cc1`, the viability at 72 h, 20 µM in series [1] is 97.5%. The IC50 in the series on THP-1 [2], in the series on THP-1 [3] and in the series on THP-1 [4] was greater than 20 µM throughout.

Consider `CCOC1=C(/C(C)=N/OCC(=O)Nc2ccc(F)c(Cl)c2)N(C)S(=O)(=O)c2ccccc21`, for which the viability at 72 h, 20 µM in series [1] stood at 97.5%. Further, the IC50 in the series on THP-1 [2], in the series on THP-1 [3] and with THP-1 [4] was greater than 20 µM throughout.
